Measured values: PMC5823510 (Journal of the American Chemical Society, 2018)

How the values were obtained:
[1] = molecular target: T1, hABH2 (human AlkB Homolog 2) (Homo sapiens, UniProt Q6NS38); test: Enzyme selectivity screen, hABH2; assay type: biochemical; settings: 20 μM
T1 sequence (Q6NS38 1-261): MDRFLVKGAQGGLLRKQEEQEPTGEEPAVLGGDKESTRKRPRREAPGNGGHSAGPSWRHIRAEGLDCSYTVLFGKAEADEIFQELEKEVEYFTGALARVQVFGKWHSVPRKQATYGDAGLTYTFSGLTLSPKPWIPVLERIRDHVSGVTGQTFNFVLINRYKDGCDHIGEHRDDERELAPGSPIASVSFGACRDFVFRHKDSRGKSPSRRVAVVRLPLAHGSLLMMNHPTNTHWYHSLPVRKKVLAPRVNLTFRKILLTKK

[2] = molecular target: T2, SMUG1 (single-strand selective monofunctional uracil DNA glycosylase) (Homo sapiens, UniProt Q53HV7); test: Enzyme selectivity screen, SMUG1; assay type: biochemical; settings: 20 μM
T2 sequence (Q53HV7 1-270): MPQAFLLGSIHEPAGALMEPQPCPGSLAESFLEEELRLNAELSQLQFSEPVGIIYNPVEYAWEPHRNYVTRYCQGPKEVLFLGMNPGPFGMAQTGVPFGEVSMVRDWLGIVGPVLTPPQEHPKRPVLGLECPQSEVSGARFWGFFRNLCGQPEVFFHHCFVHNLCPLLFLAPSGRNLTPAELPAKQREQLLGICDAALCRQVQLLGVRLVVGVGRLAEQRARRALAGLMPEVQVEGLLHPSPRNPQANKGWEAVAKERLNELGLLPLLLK

[3] = molecular target: Recombinant His-tagged OGG1 (Homo sapiens, UniProt O15527); test: Surface plasmon resonance; assay type: binding; settings: Biacore 8K, 1:3 dilution series, highest concentration 4 μM
[4] = molecular target: OGG1 activity in MCF-7 cell lysates (Homo sapiens, UniProt O15527); test: Inhibition of OGG1 activity in MCF-7 cell lysate; assay type: biochemical; settings: MCF-7 lysate, 0.5 μM, measured at 20 h
[5] = molecular target: OGG1 activity in HeLa cell lysates (Homo sapiens, UniProt O15527); test: Inhibition of OGG1 activity in HeLa cell lysate; assay type: biochemical; settings: 0.5 μM, measured at 20 h
Summary of the method: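 Cells were grown 48 h to confluence in DMEM with 10% FBS. Cytoplasmic fractions came from hypotonic swelling and needle lysis; nucleoplasmic fractions from 0.42 M NaCl extraction. The two were mixed 2:1. Each reaction held 100 ng/µL total protein, 2 µM pOGR1 fluorogenic probe, 10 mM MgCl2 and test compound at 0.5 μM, and ran […] at 37 °C. Fluorescence was read at 460 nm (excitation 355 nm).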

[6] = molecular target: NUDT16 (nucleoside diphosphate-linked moiety X-type motif 16) (Homo sapiens, UniProt Q96DE0); test: Enzyme selectivity screen, NUDT16; assay type: biochemical; settings: 20 μM
OGG1 in HeLa cells = OGG1 in HeLa cells (Homo sapiens, UniProt O15527); test: Detection of 8-OG; assay type: cell-based; settings: 0.5 μM, 24 h, LC/MS-MS
Summary of the method: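 HeLa cells were seeded at 2×10^6 per 10 cm dish in DMEM with 10% FBS and grown 12 h. They were then exposed 24 h at 37 °C to test compound at 5 or 0.5 μM, with compound-containing medium renewed every 6 h. Controls were untreated cells and H2O2 (0.5 mM) plus CrCl3 (0.3 mM). DNA (5 µg) was digested to nucleosides, and 8-oxodG was quantified by LC-MS/MS with 15N-labelled internal standards and normalised to dG.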

[7] = molecular target: MTH1 (human MutT Homolog 1) (Homo sapiens, UniProt P36639); test: Enzyme selectivity screen, MTH1; assay type: biochemical; settings: 20 μM
HEK293T cells = test: Toxicity via MTT assay, HEK293T; assay type: cell-based, human
Summary of the method: (§1)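 HEK293T cells (1.6×10^4/well, pre-grown 30 h) or HeLa cells (1.2×10^4/well, pre-grown 16 h) were cultured in DMEM with 10% FBS. They were exposed 24 h at 37 °C to test compound at 10 nM–100 μM, with 5% DMSO at 100 μM and 1% DMSO otherwise; medium-only and DMSO-matched controls were included. MTT was added at 0.5 mg/mL final, followed by 20 h solubilisation and absorbance reading at 550 and 650 nm.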

hOGG1 [8] = molecular target: T3, hOGG1 (Homo sapiens, UniProt O15527); test: OGG1 inhibitor assay with fluorogenic OGR1 probe; assay type: biochemical
[9] = test system: dUTPase (deoxyuridine 5′-triphosphate nucleotidohydrolase); test: Enzyme selectivity screen, dUTPase; assay type: biochemical; settings: 20 μM
HeLa cells = test: Toxicity via MTT assay, HeLa; assay type: cell-based, human
Summary of the method: as §1

Caco-2 (clone C2BBel) = test: CACO-2 permeability assay; assay type: in vitro ADME; settings: for Papp avg: average; for Papp R1: replicate R1
hOGG1 [10] = molecular target: T3, hOGG1; test: Michaelis–Menten kinetics of hOGG1 with OGR1 probe; assay type: biochemical
Summary of the method: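 Recombinant hOGG1 (100 nM) was preincubated 15 min at 37 °C in NEBuffer 4 (pH 7.9) with BSA, without or with test compound (200 nM or 2 μM). OGR1 fluorogenic substrate was added at 0.8–10 μM and fluorescence read at 460 nm (excitation 355 nm). Initial rates over 10 min gave Michaelis–Menten curves and Lineweaver–Burk plots, yielding Km and Vmax; kcat = Vmax/[enzyme].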

[11] = molecular target: T4, hABH3 (human AlkB Homolog 3) (Homo sapiens, UniProt Q96Q83); test: Enzyme selectivity screen, hABH3; assay type: biochemical; settings: 20 μM
T4 sequence (Q96Q83 1-286): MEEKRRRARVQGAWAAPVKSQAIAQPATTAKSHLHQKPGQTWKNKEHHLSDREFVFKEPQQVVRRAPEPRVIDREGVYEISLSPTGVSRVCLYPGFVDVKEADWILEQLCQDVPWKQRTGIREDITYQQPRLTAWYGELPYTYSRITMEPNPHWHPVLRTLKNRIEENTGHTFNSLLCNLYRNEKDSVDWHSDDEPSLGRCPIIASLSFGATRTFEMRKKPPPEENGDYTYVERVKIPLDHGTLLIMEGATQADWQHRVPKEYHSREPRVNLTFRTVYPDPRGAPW

T3 sequence (O15527 whole entry): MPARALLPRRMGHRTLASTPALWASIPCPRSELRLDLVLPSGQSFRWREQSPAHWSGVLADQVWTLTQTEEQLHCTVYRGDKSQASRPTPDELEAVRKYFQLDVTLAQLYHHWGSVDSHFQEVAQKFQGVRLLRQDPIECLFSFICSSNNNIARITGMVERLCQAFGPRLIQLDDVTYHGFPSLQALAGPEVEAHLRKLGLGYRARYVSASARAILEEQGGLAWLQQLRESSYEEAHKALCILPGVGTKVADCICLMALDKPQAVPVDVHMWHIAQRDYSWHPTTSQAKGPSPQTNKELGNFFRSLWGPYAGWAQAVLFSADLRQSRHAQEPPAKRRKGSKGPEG
Sequence of NUDT16 (nucleoside diphosphate-linked moiety X-type motif 16) (Q96DE0 whole entry, species assumed): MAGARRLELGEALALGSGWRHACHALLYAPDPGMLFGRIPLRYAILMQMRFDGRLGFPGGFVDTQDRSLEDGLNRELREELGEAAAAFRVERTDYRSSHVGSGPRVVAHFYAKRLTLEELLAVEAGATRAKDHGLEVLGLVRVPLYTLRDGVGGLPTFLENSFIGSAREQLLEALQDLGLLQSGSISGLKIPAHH
Sequence of OGG1 activity in MCF-7 cell lysates (O15527 whole entry): as the sequence (O15527 whole entry) above
Sequence of Recombinant His-tagged OGG1 (O15527 whole entry): as above
Sequence of OGG1 in HeLa cells (O15527 whole entry): as above
Sequence of OGG1 activity in HeLa cell lysates (O15527 whole entry): as above

NC(=O)c1cccc(-c2ccc(S(=O)(=O)Nc3ccc4c(c3)N(C(=O)C3CC3)CCC4)cc2)c1 [Compound 41]
activity against hABH2 [1]: low or negligible
activity against SMUG1 [2]: low or negligible
Kd (1:1 kinetic and steady-state models) [3]: consistent with IC50 of the biochemical assay
inhibition of probe signal [4]: 95%
inhibition of probe signal [5]: 64%
activity against NUDT16 [6]: low or negligible
increase of 8-oxodG levels in DNA relative to mock-treated controls (OGG1 in HeLa cells): 25%
activity against MTH1 [7]: low or negligible
toxicity at 10 μM (HEK293T cells; HEK293T (one of two human cell lines), 10 μM): no toxicity
cytotoxicity (MTT) (HEK293T cells; HEK293T, 10 nM to 10 μM, 24 h): little or no cytotoxicity
apparent toxicity (MTT) (HEK293T cells; HEK293T, 100 μM, 24 h): 30–50%
Enzyme activity, % of control at 2 μM (hOGG1 [8]; 2 μM compound, initial rate (first 12 min)): 4.8 % of control
IC50 (hOGG1 [8]; OGR1 assay, initial rates method): 59 nM
Enzyme activity, % of control at 200 μM (third column of Table 5) (hOGG1 [8]; head of Table 5 c4 prints 200 μM, initial rate (first 12 min)): 39 ±2.5 % of control
activity against dUTPase [9]: low or negligible
toxicity at 10 μM (HeLa cells; HeLa (one of two human cell lines), 10 μM): no toxicity
cytotoxicity (MTT) (HeLa cells; HeLa, 10 nM to 10 μM, 24 h): little or no cytotoxicity
apparent toxicity (MTT) (HeLa cells; HeLa, 100 μM, 24 h): 30–50%
recovery (Caco-2 (clone C2BBel); A-to-B): 65%
Papp avg (Caco-2 (clone C2BBel); A-to-B): 1.25e-05 cm/s
Papp R1 (Caco-2 (clone C2BBel); A-to-B): 1.42e-05 cm/s
recovery (Caco-2 (clone C2BBel); B-to-A): 79%
efflux ratio (Caco-2 (clone C2BBel); B-to-A / A-to-B): 6.2
Papp avg (Caco-2 (clone C2BBel); B-to-A): 7.74e-05 cm/s
Papp R1 (Caco-2 (clone C2BBel); B-to-A): 6.35e-05 cm/s
mode of inhibition (hOGG1 [10]; Lineweaver–Burk analysis, 200 nM and 2 μM): competitive inhibitor
kcat (hOGG1 [10]; with 200 nM 41): 0.040 s⁻¹
kcat (hOGG1 [10]; with 2 μM 41): 0.057 s⁻¹
activity against hABH3 [11]: low or negligible
